MrgX1 PAM = human MrgX1 positive allosteric modulation, primary screen; Q96LB2; MrgX1-HEK293, Fluo-4 calcium flux, FDSS; stronger effect = higher value; B-score at 10 µM; 310,000 tested, 0.63% active; AID 588675;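 active = plate-corrected calcium response at least 3 library SD above typical, normal starting fluorescence, not activating the receptor alone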;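 also: compound read alongside a low EC10 to EC30 dose of BAM8-22 agonist; peak minus trough fluorescence over baseline measured at the second addition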
Target sequence (Q96LB2 whole entry, looked up): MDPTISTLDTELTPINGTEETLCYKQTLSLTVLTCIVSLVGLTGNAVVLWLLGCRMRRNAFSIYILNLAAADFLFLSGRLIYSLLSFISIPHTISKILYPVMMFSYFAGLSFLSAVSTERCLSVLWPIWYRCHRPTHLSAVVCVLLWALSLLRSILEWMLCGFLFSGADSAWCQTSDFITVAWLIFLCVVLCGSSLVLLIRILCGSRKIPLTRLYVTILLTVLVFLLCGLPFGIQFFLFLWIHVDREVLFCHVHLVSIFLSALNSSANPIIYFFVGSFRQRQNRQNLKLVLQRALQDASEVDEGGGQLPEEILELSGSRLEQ
MrgX1 agonist = agonists of human MrgX1 receptor. Q96LB2. MrgX1-HEK293 cells, Fluo-4 calcium fluorescence, agonist mode; stronger effect = higher value. 310,000 tested, 0.44% active. B-score at 10 µM;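 active = calcium response B-score plate-corrected fluorescence ratio at least 3 library SD, with starting fluorescence B-score inside 5 SD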
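Test system: HEK293 cells stably expressing human MrgX1 receptor; amount: 15,000 cells per well; doses: compound delivered in addition one of three; times: overnight plating before 1 h dye loading; detection: Fluo-4 NW calcium-flux fluorescence, kinetic read; read-out basis: B-scored fluorescence response ratio; controls: positive and negative controls per plate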
RGS4 block = inhibitors of human RGS4; HEK293 M3R/RGS4 inducible, Fluo-4 calcium flux; stronger effect = higher value; triggered by carbachol at its EC20; B-score at 10 µM; 310,000 tested, 0.45% active;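 active = B-score, a plate-corrected calcium signal, over three deviations above library mean, with baseline fluorescence within five deviations of library mean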;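 also: RGS4 expression induced by doxycycline in cells with stable M3 receptor; B-score is computed from the integrated fluorescence ratio over baseline after carbachol; higher B-score means a larger calcium signal and so more RGS4 inhibition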
Target sequence (P49798 whole entry, looked up): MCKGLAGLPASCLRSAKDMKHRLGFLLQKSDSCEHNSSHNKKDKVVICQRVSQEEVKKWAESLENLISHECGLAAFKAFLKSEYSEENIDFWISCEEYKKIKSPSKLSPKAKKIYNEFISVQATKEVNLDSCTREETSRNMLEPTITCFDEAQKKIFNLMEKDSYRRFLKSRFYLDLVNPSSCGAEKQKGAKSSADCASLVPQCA
MrgX1 antag = antagonists of human MrgX1 receptor. MRGX1-HEK293 calcium flux, Fluo-4, BAM8-22 antagonism; stronger effect = lower value. 310,000 tested, 1.3% active. B-score at 10 µM. AID 588676;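 active = calcium-response B-score plate-corrected more than 3 library SD below zero, starting fluorescence within 5 deviations, no agonist response on first addition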;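 also: peak minus trough fluorescence over baseline after final BAM8-22 challenge near maximal dose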
RGS4 pot = potentiators or activators of RGS4; 310,000 tested, 0.92% active; AID 463111; HEK293 M3R/inducible RGS4, carbachol calcium flux Fluo4; stronger effect = lower value; B-score at 10 µM;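 active = B-score of the integrated calcium signal more than 4 SD below the library mean, with starting fluorescence not abnormally high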;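 also: negative B-score means reduced calcium response which marks RGS4 activation or potentiation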
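Assay system: HEK293 FlpIn-TREx cells, stable M3R, doxycycline-inducible RGS4 / Probe or stimulus: carbachol, ECmax concentration / Times: overnight RGS4 induction, 30 min dye load 37 °C, 20 min compound RT / Signal: kinetic calcium fluorescence imaging with Fluo4-AM dye, 2 µM / Measure: Agonist-evoked peak-minus-minimum fluorescence over baseline, integrated ratio, B score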
* hit, by the source's call; i = inactive; · = not tested or not shown; ! = repeats disagree. Rows were chosen to be rich in hits. Some 3.5% of all compounds tested hit in one or more screens of this group.

SMILES	MrgX1 PAM	MrgX1 agonist	RGS4 block	MrgX1 antag	RGS4 pot
CCN(CC)C(=O)Oc1ccc2oc(=O)cc(-c3cc4cccc(OC)c4o3)c2c1	i	i	i	i	-7.2*
O=C(NCc1ccco1)C1CCN(C(=O)c2ccc([N+](=O)[O-])cc2)CC1	i	i	i	i	i
O=C1c2ccccc2C(=O)N1Nc1ccccc1	i	i	i	i	i
O=C(CNC(=O)C(c1ccccc1)c1ccccc1)N/N=C/c1ccc(O)cc1O	i	i	i	-5.7*	i
CCCN(CCC)CCNC(=O)c1cc2c(-c3ccc(Cl)cc3)nn(C)c2s1	i	i	i	i	-7.2*
O=C(COc1ccc(/C=C\[N+](=O)[O-])cc1)N1CCOCC1	i	35*	i	i	i
CC(C)(C)c1cc(C(=O)N2CCc3ccccc3C2)ccn1	i	i	i	i	i
COc1ccccc1Oc1ncnc2sccc12	i	i	i	i	i
CCN(CC)CCOC(=O)c1ccccc1Br	i	i	i	i	i
O=C(N/N=C/c1ccncc1)c1ccc(COc2cccc3cccnc23)cc1	i	i	i	i	i
CCN(CC)S(=O)(=O)c1ccc(OC(C)C)c(NC(=O)c2c3c(nc4ccccc24)CCN(Cc2ccccc2)C3)c1	i	i	i	-5*	i
Cc1c2ccccc2nc2c(F)c(NC(C)C)c(F)c(F)c12	i	i	i	i	i
C=CCn1c2ccccc2n2nc(C)c(=O)nc12	i	i	i	i	i
COC(=O)C1(C(C[N+](=O)[O-])c2ccco2)C(=O)NCC1c1ccccc1 (configuration not stated)	i	42*	i	i	i
CCN(CC)CCNC(=O)c1ccc(NC(=O)CC(NC(=O)c2ccccc2Cl)c2ccccc2)cc1 (configuration not stated)	i	i	i	i	i
CCCCn1c(N)c(N(CCOC)C(=O)C2CC(=O)N(Cc3ccc(C)cc3)C2)c(=O)[nH]c1=O (configuration not stated)	i	i	i	i	i
O=C(Nc1cnccn1)c1ccc(Cl)cc1	i	i	i	i	i
Cc1ccc(S(=O)(=O)/N=C2/NC(=O)/C(=C/c3cc([N+](=O)[O-])ccc3O)S2)cc1	i	i	i	i	-7.8*
CCCOc1ccc(C(=O)Nc2ccc(S(=O)(=O)Nc3cc(C)nc(C)n3)cc2)cc1	i	i	i	i	i
C=CCOc1ccc(CNCC2CCCO2)cc1 (configuration not stated)	i	i	i	i	i
CS(=O)(=O)/C(C#N)=C\c1cnc(S(=O)(=O)c2ccccc2)s1	i	29*	i	i	i
O=C(Nc1nn[nH]n1)c1cc(-c2ccc(Cl)c(Cl)c2Cl)nc2ccccc12	i	i	i	i	i
CC1CC(C)CN(C(=O)c2ccccc2Nc2ccc(SC(F)F)cc2)C1 (configuration not stated)	i	i	i	i	-7.4*
S=c1[nH]nc(COc2ccccc2)n1Cc1ccccc1	i	i	i	i	i
O=[N+]([O-])c1ccc(/C=N/Nc2nc(N3CCCCC3)nc(N3CCCCC3)n2)cc1	i	i	i	i	i
SMILES	MrgX1 PAM	MrgX1 agonist	RGS4 block	MrgX1 antag	RGS4 pot
COC(=O)C1CCN(Cc2c(C(=O)N3C[C@@H](C)O[C@@H](C)C3)nc3ccc(Cl)cn23)CC1	i	i	i	i	i
O=C(NC1CCCCC1)C1COc2ccccc2O1 (configuration not stated)	i	i	i	i	-7.6*
COC(=O)c1ccc(/C(O)=C(\C#N)c2nc3ccccc3s2)cc1	i	28*	i	i	i
CSc1ccc(C2C(C(=O)c3ccco3)=C(O)C(=O)N2c2nnc(SC)s2)cc1 (configuration not stated)	i	i	i	-5.4*	i
Cc1cccc(C)c1-n1cccc1/C=C1/C(=N)N2C(=NC1=O)SN=C2S(C)(=O)=O	i	i	i	i	-7.9*
CCc1ccc(S(=O)(=O)Nc2c(C)nc3nc[nH]n3c2=O)cc1	i	i	i	i	i
O=C(NCCCN1CCCC1)c1ccc2c(c1)N(Cc1ccccc1F)C(=O)c1ccccc1S2=O (configuration not stated)	i	i	i	i	i
NC(=O)C1CCN(C2=C(NS(=O)(=O)c3ccc(Cl)cc3)C(=O)c3ccccc3C2=O)CC1	9.9*	i	i	i	i
Cc1nn(-c2ccccc2)c2nc(C(F)(F)F)[nH]c(=O)c12	i	i	i	i	i
CCN1C(=O)/C(=C2\SC(=S)N(c3c(C)n(C)n(-c4ccccc4)c3=O)C2=O)c2ccccc21	i	i	i	i	i
CN(Cc1ccccc1F)c1nc(-c2cccnc2)nc2ccccc12	i	i	i	i	-14*
O=C(CCC(=O)N1CCOCC1)c1ccc(F)cc1	i	i	i	i	i
O=C1N(c2ccc3c(c2)OCCO3)C(c2ccccc2)C1(F)F (configuration not stated)	6.9*	i	i	i	i
Nc1cccc(C(=O)Nc2cccc3ncccc23)c1	i	i	i	i	i
COc1ccc(OC)c(NC(=O)COC(=O)CCCN2C(=O)c3ccccc3C2=O)c1	i	i	i	-9*	i
O=C(/C=C/c1ccco1)NC(=S)Nc1nc(-c2ccc3ccccc3c2)cs1	i	i	i	-6.6*	i
NNC(=O)c1ccc(CSc2cccc3cccnc23)cc1	i	i	i	-4.6*	i
Cc1nnc(N2CCC(C(=O)N3CCCCC3)CC2)c2nn(-c3ccc(Cl)cc3)c(C)c12	i	i	i	i	i
CCn1nc(C)c(/C=N/NC(=O)c2ccoc2C)c1C	i	i	i	-5.6*	i
COC(=O)C/C=C/[C@@H](C)[C@@H](/C=N/O[C@@H](C)c1cn([C@H](CO)Cc2ccccc2)nn1)NS(=O)(=O)c1ccc(C)cc1	i	i	i	i	i
Cc1cccc(N2CCN(C(=O)c3cccc(N4C(=O)C5C6C=CC(C6)C5C4=O)c3)CC2C)c1 (configuration not stated)	i	i	i	i	i
CC(C)N(CCC(=O)c1ccc2ccccc2c1)Cc1ccccc1	i	39*	·	i	·

Assay outcomes: PubChem, Johns Hopkins Ion Channel Center
